# Assays:
# [1] = Metabolic stability in human liver microsomes assessed as compound remaining at 3 uM after 10 mins by HPLC/UV/MS analysis; format: ADME, Microsome; settings: read-out: Stability
# [2] = target: T1, Corticotropin-releasing factor receptor 1 (Rattus norvegicus, UniProt P35353); test: Displacement of [125I]Tyr-o-CRF from CRF1 receptor in rat frontal cortex homogenate by binding titration assay; format: tissue-based
# T1 sequence (P35353 whole entry): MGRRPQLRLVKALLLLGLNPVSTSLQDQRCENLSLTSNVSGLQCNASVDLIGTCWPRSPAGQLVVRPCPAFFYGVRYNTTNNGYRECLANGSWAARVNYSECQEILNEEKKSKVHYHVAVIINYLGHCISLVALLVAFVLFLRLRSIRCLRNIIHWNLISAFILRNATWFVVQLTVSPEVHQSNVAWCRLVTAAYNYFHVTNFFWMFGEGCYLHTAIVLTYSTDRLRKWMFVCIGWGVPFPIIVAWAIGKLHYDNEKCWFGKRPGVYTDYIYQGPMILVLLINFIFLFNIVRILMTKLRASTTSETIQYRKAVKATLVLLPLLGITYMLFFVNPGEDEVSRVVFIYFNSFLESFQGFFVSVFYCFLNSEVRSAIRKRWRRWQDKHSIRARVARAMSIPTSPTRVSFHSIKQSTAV
# [3] = Clearance in Sprague-Dawley rat at 2 mg/kg, iv after 0.17 to 24 hrs by LC/MS/MS analysis; format: ADME, organism-based; set-up: dose 2 mg/kg, route intravenous; settings: in vivo
# [4] = Half life in Sprague-Dawley rat at 2 mg/kg, iv by LC/MS/MS analysis; format: ADME, organism-based; set-up: dose 2 mg/kg, route intravenous; settings: in vivo
# [5] = Metabolic stability in rat liver microsomes assessed as compound remaining at 3 uM after 10 mins by HPLC/UV/MS analysis; format: ADME, Microsome; settings: read-out: Stability
# Summary of the method: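 Pooled human or rat liver microsomes (1 mg/mL protein) with 3 μM compound and 1.3 mM NADPH in 100 mM sodium phosphate pH 7.4 at 37 °C; final 0.015% DMSO, 0.985% acetonitrile; stopped at 0 and 10 min, percent remaining by LC/MS/MS.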
# [6] = AUC in Sprague-Dawley rat at 10 mg/kg, po dosed as aqueous suspension of Labrafil M 1944CS/DMAC/polysorbate 80, 85:10:5 (v/v) after 0.25 to 24 hrs by LC/MS/MS analysis; format: ADME, organism-based; set-up: time 0.25-24 hr, dose 10 mg/kg, route oral; settings: plasma
# [7] = Volume of distribution at steady state in Sprague-Dawley rat at 2 mg/kg, iv after 0.17 to 24 hrs by LC/MS/MS analysis; format: ADME, organism-based; set-up: dose 2 mg/kg, route intravenous; settings: in vivo, read-out: Vdss
# Summary of the method: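 Sprague–Dawley rats (n = 3) dosed 2 mg/kg iv in PEG:ethanol 90:10 (v/v) at 1 mL/kg. Plasma stored at –20 °C and quantified by LC/MS/MS after acetonitrile precipitation with internal standard.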
# [8] = Cmax in Sprague-Dawley rat at 10 mg/kg, po dosed as aqueous suspension of Labrafil M 1944CS/DMAC/polysorbate 80, 85:10:5 (v/v) after 2 to 4 hrs by LC/MS/MS analysis; format: ADME, organism-based; set-up: dose 10 mg/kg, route oral; settings: in vivo
# [9] = Oral bioavailability in Sprague-Dawley rat at 10 mg/kg dosed as aqueous suspension of Labrafil M 1944CS/DMAC/polysorbate 80, 85:10:5 (v/v) after 0.25 to 24 hrs by LC/MS/MS analysis; format: ADME, organism-based; settings: in vivo
# [10] = Fraction unbound in human serum after 3 to 7 hrs by equilibrium dialysis; format: ADME, cell-free
# Summary of the method: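 Human serum spiked with compound, equilibrium-dialysed against isotonic phosphate buffer for 3 or 7 h (depending on system) at 37 °C; both sides measured by LC/MS/MS, unbound fraction as buffer/serum concentration ratio.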
# [11] = Dissociation constant, pKa by spectrophotometric titration method; format: physicochemical
# Summary of the method: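 Spectrophotometric titration over pH 2–11 in varying acetonitrile/water mixtures, extrapolated to 0% cosolvent.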
# [12] = Oral bioavailability in Sprague-Dawley rat at 10 mg/kg dosed as aqueous suspension of 1% polysorbate 80 in 0.5% methylcellulose after 0.25 to 24 hrs by LC/MS/MS analysis; format: ADME, organism-based; settings: in vivo
# [13] = Cmax in Sprague-Dawley rat at 10 mg/kg, po dosed as aqueous suspension of 1% polysorbate 80 in 0.5% methylcellulose after 2 to 4 hrs by LC/MS/MS analysis; format: ADME, organism-based; set-up: dose 10 mg/kg, route oral; settings: in vivo
# [14] = Octanol-water partition coefficient, log D at pH 7.4; format: physicochemical
# Summary of the method: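 Partitioning between octanol and water at pH 7.4.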
# [15] = Aqueous solubility at pH 1; format: physicochemical
# [16] = Aqueous solubility at pH 6.5; format: physicochemical
# [17] = AUC in Sprague-Dawley rat at 10 mg/kg, po dosed as aqueous suspension of 1% polysorbate 80 in 0.5% methylcellulose after 0.25 to 24 hrs by LC/MS/MS analysis; format: ADME, organism-based; set-up: time upper 24 hr, time lower 0.25 hr, dose 10 mg/kg, route oral; settings: in vivo
# Liver microsomes [18] = test: Metabolic stability in NADPH-fortified human liver microsomes assessed as pyrazinone oxidation metabolite formation at 10 uM after 30 mins by HPLC/UV/MS analysis; format: ADME, Microsome; settings: 0.5 h
# Summary of the method: (§1)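 Pooled rat or human liver microsomes 1 mg/mL, 10 μM substrate, 100 mM potassium phosphate pH 7.4, 37 °C, started with NADPH-regenerating system (1.3 mM NADP+, 3.3 mM glucose-6-phosphate, 3.3 mM MgCl2, 0.5 U/mL G6PDH); GSH 5 mM in trapping runs. Sampled 0 and 30 min, acetonitrile quench; abundance as UV peak area (330–340 nm) fraction of all drug-related components by HPLC/UV/MS.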
# Liver microsomes [19] = test: Metabolic stability in NADPH-fortified rat liver microsomes assessed as pyrazinone oxidation metabolite formation at 10 uM after 30 mins by HPLC/UV/MS analysis; format: ADME, Microsome; settings: 0.5 h; summary of the method: as §1
# [20] = Metabolic stability in NADPH-fortified rat liver microsomes assessed as parent compound remaining at 10 uM after 30 mins by HPLC/UV/MS analysis; format: ADME, Microsome; settings: read-out: Stability; summary of the method: as §1
# Liver microsomes [21] = test: Metabolic stability in NADPH-fortified human liver microsomes assessed as GSH adduct formation at 10 uM after 30 mins by HPLC/UV/MS analysis; format: ADME, Microsome; settings: 0.5 h; summary of the method: as §1
# [22] = Metabolic stability in NADPH-fortified human liver microsomes assessed as parent compound remaining at 10 uM after 30 mins by HPLC/UV/MS analysis; format: ADME, Microsome; settings: read-out: Stability; summary of the method: as §1
# Liver microsomes [23] = test: Metabolic stability in NADPH-fortified rat liver microsomes assessed as GSH adduct formation at 10 uM after 30 mins by HPLC/UV/MS analysis; format: ADME, Microsome; settings: 0.5 h; summary of the method: as §1
Compound,"remaining at 10 min, 3 µM [1] [%]",IC50 [2] [nM],clearance [3] [mL/min/kg],half-life [4] [h],"remaining at 10 min, 3 µM [5] [%]",AUC [6] [µM·h],Vd [7] [L/kg],Cmax [8] [nM],bioavailability [9] [%],fraction unbound [10],further results
COC[C@@H](C1CC1)n1cc(Cl)nc(Nc2cc(C)c(OC(F)F)nc2C)c1=O,84,0.5,31,16,46,4.7,42,440,48,0.008,
CC[C@H](C1CC1)n1cc(Cl)nc(Nc2cc(C)c(OC(F)F)nc2C)c1=O,100,0.21,,,56,,,,,,
COC[C@@H](C)n1cc(Cl)nc(Nc2cc(C)c(OC)nc2C)c1=O,39,14,,,8,,,,,,
COC[C@H](C1CC1)n1cc(Cl)nc(Nc2cc(C)c(OC)nc2C)c1=O,48,1.5,38,19,24,3,19,510,26,0.021,pKa [11]: 3.1; bioavailability [12]: 11%; Cmax [13]: 180 nM; logD [14]: 3.9; solubility [15]: 116 µg/mL; solubility [16]: 6 µg/mL; AUC [17]: 1.3 µM·h
COC[C@@H](C)n1cc(Cl)nc(Nc2cc(C)c(OC(F)F)nc2C)c1=O,87,1.6,,,66,,,,,,
COC[C@H](C1CC1)n1cc(C#N)nc(Nc2cc(C)c(OC)nc2C)c1=O,60,12,,,51,,,,,,
Cc1cc(Nc2nc(Cl)cn([C@H](C)C3CC3)c2=O)c(C)nc1OC(F)F,100,0.3,,,86,,,,,,
COc1nc(C)c(Nc2nc(Cl)cn([C@H](C)C3CC3)c2=O)cc1C,77,1.5,,,55,,,,,,
CC[C@H](C1CC1)n1cc(Cl)nc(Nc2cc(C)c(OC)nc2C)c1=O,51,0.28,,,5,,,,,,
C[C@@H](C1CC1)n1cc(Cl)nc(Nc2c(Cl)cc(OC(F)F)cc2Cl)c1=O,,,,,,,,,,,"Activity (Liver microsomes [18]): 12%; Activity (Liver microsomes [19]): 20%; remaining at 0.5 h, 10 µM [20]: 74%; Activity (Liver microsomes [21]): 2%; remaining at 0.5 h, 10 µM [22]: 85%; Activity (Liver microsomes [23]): 5%"
Cc1cc(Nc2nc(C#N)cn([C@H](C)C3CC3)c2=O)c(C)nc1OC(F)F,100,0.82,36,7.2,89,9.9,11,1400,82,0.016,"bioavailability [12]: 38%; Cmax [13]: 560 nM; Activity (Liver microsomes [18]): < 1%; Activity (Liver microsomes [19]): < 1%; remaining at 0.5 h, 10 µM [20]: 80%; AUC [17]: 4.6 µM·h; Activity (Liver microsomes [21]): 7%; remaining at 0.5 h, 10 µM [22]: 88%; Activity (Liver microsomes [23]): 8%"
COC[C@@H](C1CC1)n1cc(C#N)nc(Nc2cc(C)c(OC(F)F)nc2C)c1=O,78,1.4,,,64,,,,,,
COC[C@@H](C1CC1)n1cc(Cl)nc(Nc2cc(C)c(OC)nc2C)c1=O,40,1.1,,,13,,,,,,
COc1nc(C)c(Nc2nc(C#N)cn([C@H](C)C3CC3)c2=O)cc1C,99,10,,,72,,,,,,
CC[C@H](C1CC1)n1cc(C#N)nc(Nc2cc(C)c(OC)nc2C)c1=O,81,1.7,53,9,38,3,11,590,33,0.019,pKa [11]: < 2; bioavailability [12]: 3%; Cmax [13]: 50 nM; logD [14]: 4.1; solubility [15]: 23 µg/mL; solubility [16]: 1 µg/mL; AUC [17]: 0.24 µM·h
COC[C@H](C1CC1)n1cc(Cl)nc(Nc2cc(C)c(OC(F)F)nc2C)c1=O,,0.24,36,9.2,69,9,15,1300,86,0.008,"bioavailability [12]: 66%; Cmax [13]: 770 nM; Activity (Liver microsomes [18]): 1%; Activity (Liver microsomes [19]): 1%; remaining at 0.5 h, 10 µM [20]: 42%; AUC [17]: 7 µM·h; Activity (Liver microsomes [21]): 5%; remaining at 0.5 h, 10 µM [22]: 75%; Activity (Liver microsomes [23]): 3%"

# Source: ChEMBL document CHEMBL1154735, “A strategy to minimize reactive metabolite formation: discovery of (S)-4-(1-cyclopropyl-2-methoxyethyl)-6-[6-(difluoromethoxy)-2,5-dimethylpyridin-3-ylamino]-5-oxo-4,5-dihydropyrazine-2-carbonitrile as a potent, orally bioavailable corticotropin-releasing factor-1 receptor antagonist” (J Med Chem, 2009)
